Test results: ChEMBL document CHEMBL3098028, “Synthesis and in vitro and in vivo pharmacological evaluation of new 4-aminoquinoline-based compounds” (ACS Med Chem Lett, 2013)
pIC50: −log10 of the molar value. ≈ marks a conversion by molar mass, not a printed value.

Legend:
[1] = Kinetic solubility of the compound in phosphate buffered saline at pH 7.4 after 2 hrs by HPLC analysis; format: physicochemical; conditions: read-out: Kinetic_solubility
Plasmodium falciparum [2] = experiment: Antiplasmodial activity against chloroquine-sensitive Plasmodium falciparum 3D7 after 24 hrs by [3H]hypoxanthine incorporation assay; format: functional, organism-based
Summary of the method: (§1)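 Antiplasmodial testing was done at the Swiss Tropical and Public Health Institute. Chloroquine, the reference drug, was tested as its diphosphate salt.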

Plasmodium falciparum [3] = experiment: Antiplasmodial activity against chloroquine-resistant Plasmodium falciparum K1 after 24 hrs by [3H]hypoxanthine incorporation assay; format: functional, organism-based; summary of the method: as §1
Plasmodium falciparum [4] = experiment: Antiplasmodial activity against chloroquine-resistant Plasmodium falciparum W2 after 24 hrs by [3H]hypoxanthine incorporation assay; format: functional, organism-based; summary of the method: as §1
Plasmodium falciparum [5] = experiment: Resistance index, ratio of IC50 for chloroquine-resistant Plasmodium falciparum K1 to IC50 for chloroquine-sensitive Plasmodium falciparum 3D7; format: functional
[6] = Kinetic solubility of the compound in 0.01 M HCl at pH 2 after 2 hrs by HPLC analysis; format: physicochemical; conditions: read-out: Kinetic_solubility

Structure (SMILES)	solubility kinetic at 2 h [1] [µM]	pIC50 (Plasmodium falciparum [2])	pIC50 (Plasmodium falciparum [3])	pIC50 (Plasmodium falciparum [4])	Ratio IC50 (Plasmodium falciparum [5])	solubility kinetic at 2 h [6] [µM]
CC(C)(C)n1nnnc1C(NCCNc1ccnc2cc(Cl)ccc12)c1ccccc1 (centres undefined)	111 (≈ 48.4 µg/mL)	8.30	7.42	7.16	7.6	> 200
Cc1ccc(C(NCCNc2ccnc3cc(Cl)ccc23)c2nnn[nH]2)cc1 (centres undefined)			4.76			
Clc1ccc2c(NCCNC(c3ccc(Cl)c(Cl)c3)c3nnn[nH]3)ccnc2c1 (centres undefined)	70.1 (≈ 31.5 µg/mL)		5.36			191 (≈ 85.7 µg/mL)
Clc1ccc(C(NCCNc2ccnc3cc(Cl)ccc23)c2nnn[nH]2)cc1 (centres undefined)	164 (≈ 67.9 µg/mL)		5.62			> 200
Clc1ccc2c(NCCCNC(c3ccccc3)c3nnn[nH]3)ccnc2c1 (centres undefined)			4.85			
Clc1ccc2c(NCCCCNC(c3ccccc3)c3nnn[nH]3)ccnc2c1 (centres undefined)			5.16			
COc1ccc(C(NCCNc2ccnc3cc(Cl)ccc23)c2nnnn2C(C)(C)C)cc1 (centres undefined)		5.42	6.81	7.34	0.041	
